In ChEMBL document CHEMBL1140904, “Synthesis and analysis of novel glycerolipids for the treatment of metabolic syndrome” (J Med Chem, 2009):

Legend:
Rattus norvegicus [1] = assay: Decrease in plasma triacylglycerol level in po dosed Wistar rat after 6 days; type: functional, organism-based
In short: (§1)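 Male Wistar rats (170-210 g), housed in pairs with chow and water, were gavaged once daily for 6 days with test lipid in 0.5% (w/v) carboxymethylcellulose at 85 or 250 µmol TTA-equivalent per animal. Controls received palmitic acid in CMC. Plasma triacylglycerol and cholesterol were measured with an enzymatic kit, and liver levels were also determined. Values are mean ± SD, n=5 rats.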

Rattus norvegicus [2] = assay: Effect on fatty acid composition in Wistar rat assessed as change in liver PUFA level at dose equivalent to 250 umol of tetradecylthioacetic acid, po after 6 days; type: functional
In short: (§2)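 Male Wistar rats were gavaged once daily for 6 days with compound in 0.5% CMC at 85 or 250 µmol TTA-equivalent per animal. Controls received palmitic acid. Liver was homogenized in 0.25 M sucrose/10 mM HEPES pH 7.4/1 mM EDTA at 0-4 °C. Lipids were extracted with chloroform:methanol 2:1 and spiked with 21:0 internal standard. Fatty acids were BF3-methanol transesterified and quantified as wt%. Values are mean ± SD, n=5.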

Rattus norvegicus [3] = assay: Effect on fatty acid composition in Wistar rat assessed as change in liver LCPUFA, n-6 level at dose equivalent to 250 umol of tetradecylthioacetic acid, po after 6 days; type: functional; in short: as §2
Rattus norvegicus [4] = assay: Effect on fatty acid composition in Wistar rat assessed as change in plasma PUFA level at dose equivalent to 250 umol of tetradecylthioacetic acid, po after 6 days; type: functional
Rattus norvegicus [5] = assay: Effect on fatty acid composition in Wistar rat assessed as change in plasma MUFA level at dose equivalent to 250 umol of tetradecylthioacetic acid, po after 6 days; type: functional
Rattus norvegicus [6] = assay: Plasma concentration in Wistar rat assessed as tetradecylthioacetic acid at dose equivalent to 250 umol of tetradecylthioacetic acid, po after 6 days; type: ADME, organism-based; conditions: in vivo, 144 h
Rattus norvegicus [7] = assay: Effect on fatty acid composition in Wistar rat assessed as change in liver PUFA level at dose equivalent to 85 umol of tetradecylthioacetic acid, po after 6 days; type: functional; in short: as §2
Rattus norvegicus [8] = assay: Effect on fatty acid composition in Wistar rat assessed as change in plasma saturated fatty acid level at dose equivalent to 85 umol of tetradecylthioacetic acid, po after 6 days; type: functional
Rattus norvegicus [9] = assay: Decrease in plasma cholesterol level in po dosed Wistar rat after 6 days; type: functional, organism-based; in short: as §1
Rattus norvegicus [10] = assay: Effect on fatty acid composition in Wistar rat assessed as change in liver 18;2, n-6 level at dose equivalent to 250 umol of tetradecylthioacetic acid, po after 6 days; type: functional; in short: as §2
Rattus norvegicus [11] = assay: Effect on fatty acid composition in Wistar rat assessed as change in liver 18;2, n-6 level at dose equivalent to 85 umol of tetradecylthioacetic acid, po after 6 days; type: functional; in short: as §2
Rattus norvegicus [12] = assay: Effect on fatty acid composition in Wistar rat assessed as change in plasma 18;2, n-6 level at dose equivalent to 85 umol of tetradecylthioacetic acid, po after 6 days; type: functional
Rattus norvegicus [13] = assay: Effect on fatty acid composition in Wistar rat assessed as change in plasma LCPUFA, n-6 level at dose equivalent to 250 umol of tetradecylthioacetic acid, po after 6 days; type: functional
Rattus norvegicus [14] = assay: Effect on fatty acid composition in Wistar rat assessed as change in liver LCn-6/18:2 level at dose equivalent to 85 umol of tetradecylthioacetic acid, po after 6 days; type: functional; in short: as §2
Rattus norvegicus [15] = assay: Effect on fatty acid composition in Wistar rat assessed as change in plasma LCn-6/18:2 level at dose equivalent to 85 umol of tetradecylthioacetic acid, po after 6 days; type: functional
Rattus norvegicus [16] = assay: Effect on fatty acid composition in Wistar rat assessed as change in plasma saturated fatty acid level at dose equivalent to 250 umol of tetradecylthioacetic acid, po after 6 days; type: functional
Rattus norvegicus [17] = assay: Effect on fatty acid composition in Wistar rat assessed as change in liver saturated fatty acid level at dose equivalent to 85 umol of tetradecylthioacetic acid, po after 6 days; type: functional; in short: as §2
Rattus norvegicus [18] = assay: Effect on fatty acid composition in Wistar rat assessed as change in plasma 18;2, n-6 level at dose equivalent to 250 umol of tetradecylthioacetic acid, po after 6 days; type: functional
Rattus norvegicus [19] = assay: Induction of PPAR-alpha-regulated CPT2 activity in po dosed Wistar rat after 6 days; type: functional, organism-based
In short: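 Wistar rats were dosed orally for 6 days (85 or 250 µmol TTA-equivalent in 0.5% CMC; palmitic acid controls). CPT-II activity was measured in the liver mitochondrial fraction, prepared from sucrose/HEPES pH 7.4/EDTA homogenate at 0-4 °C. Means ± SD from 5 rats per group.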

Rattus norvegicus [20] = assay: Induction of PPAR-alpha-regulated HMG-CoA synthase activity in po dosed Wistar rat after 6 days; type: functional, organism-based
In short: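 Wistar rats were gavaged daily for 6 days at 85 or 250 µmol TTA-equivalent in 0.5% CMC, with palmitic acid controls. HMG-CoA synthase activity was assayed in the liver postnuclear fraction by the Clinkenbeard method. Mean ± SD, 5 rats/group.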

Rattus norvegicus [21] = assay: Induction of PPAR-alpha-regulated fatty acyl-CoA oxidase activity in po dosed Wistar rat after 6 days; type: functional, organism-based
In short: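 Rats were dosed by gastric intubation for 6 days at 85 or 250 µmol TTA-equivalent in 0.5% CMC, with palmitic acid controls. Fatty acyl-CoA oxidase was measured in the liver postnuclear fraction by a coupled assay, following H2O2 production as the rise in dichlorofluorescein absorbance with palmitoyl-CoA. Mean ± SD, n=5.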

Rattus norvegicus [22] = assay: Effect on fatty acid composition in Wistar rat assessed as change in plasma MUFA level at dose equivalent to 85 umol of tetradecylthioacetic acid, po after 6 days; type: functional
Rattus norvegicus [23] = assay: Effect on fatty acid composition in Wistar rat assessed as change in plasma LCPUFA, n-6 level at dose equivalent to 85 umol of tetradecylthioacetic acid, po after 6 days; type: functional
Rattus norvegicus [24] = assay: Increase in [1-14C]palmitoyl-CoA oxidation in po dosed Wistar rat liver homogenate after 6 days; type: functional, organism-based
In short: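 Rats were dosed by gastric intubation for 6 days with 85 or 250 µmol TTA-equivalent in 0.5% CMC, with palmitic acid controls. Liver was homogenized in 0.25 M sucrose, 10 mM HEPES pH 7.4, 1 mM EDTA at 0-4 °C. Palmitoyl-CoA oxidation was read as acid-soluble products from [1-14C]-palmitoyl-CoA in the postnuclear fraction. Mean ± SD, n=5.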

Rattus norvegicus [25] = assay: Effect on fatty acid composition in Wistar rat assessed as change in plasma PUFA level at dose equivalent to 85 umol of tetradecylthioacetic acid, po after 6 days; type: functional
Rattus norvegicus [26] = assay: Effect on fatty acid composition in Wistar rat assessed as change in liver LCn-6/18:2 level at dose equivalent to 250 umol of tetradecylthioacetic acid, po after 6 days; type: functional; in short: as §2
Rattus norvegicus [27] = assay: Effect on fatty acid composition in Wistar rat assessed as change in liver MUFA level at dose equivalent to 250 umol of tetradecylthioacetic acid, po after 6 days; type: functional; in short: as §2
Rattus norvegicus [28] = assay: Effect on fatty acid composition in Wistar rat assessed as change in liver LCPUFA, n-6 level at dose equivalent to 85 umol of tetradecylthioacetic acid, po after 6 days; type: functional; in short: as §2
Rattus norvegicus [29] = assay: Effect on fatty acid composition in Wistar rat assessed as change in liver MUFA level at dose equivalent to 85 umol of tetradecylthioacetic acid, po after 6 days; type: functional; in short: as §2
Rattus norvegicus [30] = assay: Effect on fatty acid composition in Wistar rat assessed as change in plasma LCn-6/18:2 level at dose equivalent to 250 umol of tetradecylthioacetic acid, po after 6 days; type: functional
Rattus norvegicus [31] = assay: Effect on fatty acid composition in Wistar rat assessed as change in liver saturated fatty acid level at dose equivalent to 250 umol of tetradecylthioacetic acid, po after 6 days; type: functional; in short: as §2
Rattus norvegicus [32] = assay: Plasma concentration in Wistar rat assessed as tetradecylthioacetic acid at dose equivalent to 85 umol of tetradecylthioacetic acid, po after 6 days; type: ADME, organism-based; conditions: in vivo, 144 h
Liver = assay: Drug concentration in Wistar rat liver assessed as tetradecylthioacetic acid at dose equivalent to 85 umol of tetradecylthioacetic acid, po after 6 days; type: ADME, organism-based; conditions: in vivo, 144 h; in short: as §2

## CCCCCCCCCCCCCCSCC(=O)OCC(COC(=O)CSCCCCCCCCCCCCCC)OC(=O)CSCCCCCCCCCCCCCC [TRITETRADECYLTHIOACETYL GLYCEROL]
Rattus norvegicus [1]
  Activity: Dose-dependent effect
Rattus norvegicus [2]
  Activity: 4.97%
Rattus norvegicus [3]
  Activity: 28.73%
Rattus norvegicus [4]
  Activity: 2.29%
Rattus norvegicus [5]
  Activity: 21.63%
Rattus norvegicus [6]
  Drug uptake: 1.49%
Rattus norvegicus [7]
  Activity: 5.18%
Rattus norvegicus [8]
  Activity: 36.21%
Rattus norvegicus [9]
  Activity: Dose-dependent effect
Rattus norvegicus [10]
  Activity: 10.7%
Rattus norvegicus [11]
  Activity: 11.28%
Rattus norvegicus [12]
  Activity: 19.73%
Rattus norvegicus [13]
  Activity: 22.24%
Rattus norvegicus [14]
  Activity: 2.3%
Rattus norvegicus [15]
  Activity: 0.98%
Rattus norvegicus [16]
  Activity: 34.67%
Rattus norvegicus [17]
  Activity: 39.82%
Rattus norvegicus [18]
  Activity: 18.25%
Rattus norvegicus [19]
  Activity: Dose-dependent effect
Rattus norvegicus [20]
  Activity: Dose-dependent effect
Rattus norvegicus [21]
  Activity: Dose-dependent effect
Rattus norvegicus [22]
  Activity: 21.8%
Rattus norvegicus [23]
  Activity: 19.08%
Rattus norvegicus [24]
  Activity: Dose-dependent effect
Rattus norvegicus [25]
  Activity: 2.35%
Rattus norvegicus [26]
  Activity: 2.7%
Rattus norvegicus [27]
  Activity: 15.91%
Rattus norvegicus [28]
  Activity: 25.81%
Rattus norvegicus [29]
  Activity: 17.27%
Rattus norvegicus [30]
  Activity: 1.22%
Rattus norvegicus [31]
  Activity: 38.98%
Rattus norvegicus [32]
  Drug uptake: 0.51%
Liver
  Drug uptake: 0.69%
Liver; in the assay text read “equivalent to 250 umol” for “equivalent to 85 umol”
  Drug uptake: 2.04%
